# Measured values published in ChEMBL document CHEMBL4513216, “Probing the Open Global Health Chemical Diversity Library for Multistage-Active Starting Points for Next-Generation Antimalarials” (ACS Infect Dis, 2020).
# Assay: Toxicity liver stage against HepG2, at 10uM
# Type: cell-based
# Design: test concentration 10 uM, cell line HepG2-A16-CD81EGFP
# Conditions: human, HepG2-A16-CD81EGFP cells; read-out: INHIBITION
# In short: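 Uninfected HepG2-A16-CD81EGFP cells, 3 × 10^3 per well, 1536-well, plated on prespotted compound at 10 μM final, parasite-free screening media added to match infected plates; puromycin 10 μM positive, DMSO 0.5% negative; run in parallel with 48 h PbLuc assay at 37 °C, 5% CO2; viability by CellTiter-Glo luminescence, normalized to controls.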
row,Structure (SMILES),cytotoxicity at 10 µM
1,Cc1cc(NCc2ccc(N3CCNC(=O)C3)cc2)nc(C)n1,-4.99%
2,CCOc1cc(CNc2nnn(C)n2)ccc1OCc1ccc(Cl)cc1,6.04%
3,CS(=O)(=O)N1CCO[C@@H]2CN(Cc3ccc(F)cc3)C[C@@H]2C1,4.74%
4,O=C(CCO)N1CC2(CCN(c3ccccc3)C2)C1,8.76%
5,CN(C)C[C@H]1OC[C@@H]2CCN(C(=O)NCc3cccc(F)c3)C[C@@H]21,6.98%
6,CS(=O)(=O)N1CCCCC12CCN(C(=O)c1ccccc1)C2 (centres undefined),-148%
7,NC(=O)N1Cc2nccn2CC(Cn2ncccc2=O)C1 (centres undefined),3.19%
8,Cc1noc([C@@]23CCO[C@@H]2CCN(C(=O)c2cc(C)on2)C3)n1,10.9%
9,COCc1ncn2c1CN(S(=O)(=O)c1cccc(OC)c1)CC2,3.47%
10,CN(C)S(=O)(=O)N1CCC2(COCc3cnc(NCC4CC4)nc32)C1 (centres undefined),7.66%
11,COCCO[C@H]1CCN(C(=O)NC2CC2)[C@H]1Cc1cnn(C)c1,8.36%
12,O=C(Cc1ccsc1)N1C[C@@H]2C[C@@H](c3nnc(C4CC4)o3)O[C@@H]2C1,-142%
13,CCn1nc(C)c2nc(C)nc(NCCc3ccc(C)cc3)c21,50.9%
14,N#Cc1cn[nH]c1NCc1cc(Cl)cc(Cl)c1O,19.1%
15,Nc1nnc(Cn2nnc(-c3ccccc3F)n2)s1,3.09%
16,Cn1cc(CN2CCCCC2c2ccc(-c3cccc(F)c3)nc2)cn1 (centres undefined),6.77%
17,Cc1ccc(Nc2nccc(C3CN(C(C)C)C3)n2)nc1,-26.2%
18,CN1CCCC[C@@H]2[C@H]1[C@@H](c1ccccc1)CCN2S(=O)(=O)N1CCCC1,-1.03%
19,CC(C)C(=O)N1CCC(n2nc(-c3ccco3)ccc2=O)CC1,-2.44%
20,Cc1nc2cc(C3CCN(Cc4ccccc4F)C3)nn2c(O)c1C (centres undefined),5.52%
21,CC(C)(C)NC(=O)Cn1c(=O)n(Cc2ccco2)c2ncccc21,-6%
22,CN1CCC(Cc2cc(Nc3ncccn3)ncn2)CC1,1.05%

row,Structure (SMILES),cytotoxicity at 10 µM
1,c1ccc(C2=NOC3(CCN(Cc4c[nH]c5ccccc45)CC3)C2)cc1,3.93%
2,Cc1cnn(CC2CN(c3ncnc4c3CCC4)CCO2)c1 (centres undefined),56.5%
3,COC(=O)NCC(=O)N1CCC(c2cc3ccccc3[nH]2)CC1,-8.55%
4,Cc1ccnc(NC(=O)C2CCCO2)c1 (centres undefined),-11.3%
5,CC(c1ccc(F)cc1F)N1CCN(CCN2CCCC2=O)CC1 (centres undefined),-5.61%
6,COC(=O)CN(C(=O)c1cc(C)c(F)cc1F)c1cccc(C)n1,6.9%
7,COC(=O)CC1CCCCN1CC(=O)Nc1ccc(F)cc1Cl (centres undefined),14%
8,CCc1ccc(C(=O)NC2CCN(c3ccn(C)n3)C2)o1 (centres undefined),-0.577%
9,CCOC1CCN(C(=O)NCc2ccc(CN3CCOCC3)cc2)CC1,7.31%
10,Cc1noc(C)c1CN(C)Cc1csc(-c2ccccc2F)n1,37.2%
11,COCc1cc(N(C)Cc2cnccn2)nc(C(C)(C)C)n1,8.24%
12,CCc1nc(C2NC3(CCCC3)C(=O)N2CC2CC2)cs1 (centres undefined),-1.09%
13,CCc1noc(C(C)N2CCN(c3ncnc4sccc34)CC2)n1 (centres undefined),56.3%
14,COc1cc(OC)cc(N2CCC(NC(=O)c3cccn3C)CC2)c1,-2.1%
15,CC(NC(=O)c1cccs1)(C(N)=O)c1cccc(C(F)(F)F)c1 (centres undefined),-3.42%
16,CN(Cc1ccco1)C(=O)CN1CCCC1c1cccs1 (centres undefined),-3.62%
17,COc1cccc(CN2CCCC2c2ccc[nH]2)c1 (centres undefined),-1.38%
18,NC(=O)COc1cccc(CN2CCCC2c2ccc[nH]2)c1 (centres undefined),8.58%
19,Fc1ccc(CNCc2nnc3n2CC(C(F)(F)F)CC3)c(F)c1 (centres undefined),0.411%
20,Cc1ccc(C2CCCN2CC(=O)N(CCC#N)c2ccccc2)cc1 (centres undefined),-6.89%
21,CCNC(=O)NC(=O)CN1CCC(c2c[nH]c3ccc(OC)cc23)CC1,-12.9%
22,COC1CCN(C(=O)C2CC(=O)N(c3ccccc3Br)C2)CC1 (centres undefined),-3.57%

row,Structure (SMILES),cytotoxicity at 10 µM
1,Cc1nc(C)c(C(=O)NCC(c2ccccc2Cl)N2CCOCC2)s1 (centres undefined),1.4%
2,CCS(=O)(=O)NCC(=O)N1CC2(CCCC2)c2c(F)cccc21,1.56%
3,CCN(CC(=O)NC)C(=O)Cc1csc(C(C)C)n1,-3.61%
4,CCn1nc(C)c(S(=O)(=O)Nc2cccc(C(=O)O)c2C)c1C,-0.731%
5,CC(NCc1ccccc1O)c1ccc(-n2ccnc2)cc1 (centres undefined),-46.9%
6,CC(=O)c1ccc(NC(=O)NCc2cccc(N(C)C)n2)cc1C,6.45%
7,CC(C)c1cc(C(=O)NCC2(C(N)=O)CCOCC2)nn1C(C)(C)C,10.3%
8,CSCc1cc(F)ccc1CNCc1ncc[nH]1,11.5%
9,CCC(C)CS(=O)(=O)NC(=O)C1CCC1 (centres undefined),-7.88%
10,O=C(COC1CCCC1)NC(C(=O)Nc1cc[nH]n1)c1ccccc1 (centres undefined),-10.7%
11,Cn1c(CCN2CCN(c3ccc(O)cc3)CC2)nc2ccccc21,-37.5%
12,CCOc1ccccc1CNC(=O)NCC(c1cnn(C)c1)N(C)C (centres undefined),4.15%
13,Cc1cc(NCCCNS(C)(=O)=O)nc2ccccc12,-4.69%
14,COc1ccc(Oc2cc(CN)ccn2)cc1,3.98%
15,CCc1nnc(CN2CCC(C3CCCCCN3C(=O)C3CC3)CC2)o1 (centres undefined),-49.7%
16,CCC(O)CN(C)Cc1nnc2ccccn12 (centres undefined),-26.7%
17,CCS(=O)(=O)N(C)C1CCN(C(=O)c2cccc(Cl)c2)CC1,-13.7%
18,c1cnn(CC2CN(c3ncnc4ccsc34)CCO2)c1 (centres undefined),38.7%
19,Cc1oncc1C(=O)N1CC[C@H]2[C@H]1CCN2S(C)(=O)=O,-99.4%
20,Cn1ccnc1CN1CCC2(CC1)COCCN(c1ncccn1)C2,11.3%
21,CCO[C@H]1CC[C@H]2[C@@H]1OCCN2C(=O)COc1ccccc1,-88.5%
22,CN(C)C(=O)N1CCn2c(Cn3cccn3)cnc2C1,-76.7%

row,Structure (SMILES),cytotoxicity at 10 µM
1,O=C(c1cscn1)N1C[C@H]2CN(Cc3nccs3)C[C@H]2C1,-65.4%
2,Cc1ccc(C(=O)N2C[C@H]3CCC[C@@]3(COCC3CCOCC3)C2)o1,-66.3%
3,CC[C@H](C)[C@H](N)C(=O)N1CC(=O)c2sc(NCc3ccccc3)nc2C1,-9.58%
4,Cc1ccc(C(=O)N2CC[C@@]3(O)CCN(C(=O)N(C)C)C[C@H]3C2)cc1Cl,-45.5%
5,N#Cc1ccccc1CN1CCC2(CC1)CC(c1ccccc1)C(=O)N2 (centres undefined),-44.8%
6,CSC(C)CCN(Cc1ccccn1)Cc1sccc1C (centres undefined),-2.49%
7,NC1(C(=O)NCC2CCCN(Cc3cccc4nonc34)C2)CCC1 (centres undefined),-43.8%
8,CCc1cc(N2CCC(NCCSc3nnnn3C)CC2)nc(C)n1,-15.2%
9,CC(C)c1cc(CN(C)C(=O)C(C)N2CCc3ccccc3C2)no1 (centres undefined),4.24%
10,Oc1cc(CNCCCN2CCCC2)nc2ccc(F)cc12,-56%
11,O=C(NCCn1ccnc1-c1cc2n(n1)CCNC2)c1ccncc1,-2.66%
12,Oc1cc(CN2CCC(O)(Cn3ccnc3)CC2)nc2ccc(F)cc12,-44.5%
13,CC(Oc1ccc2c(c1)OCO2)C(=O)N1CCC(N2CCOCC2)CC1 (centres undefined),-13.5%
14,COc1ccc(C(=O)C2CCCN(Cc3ccncc3)C2)cc1OC (centres undefined),-0.677%
15,CCNc1ncc(C(=O)NCc2csc(-c3ncccn3)n2)cn1,6.59%
16,Cc1nnc(-c2cccc(N3CCC(NC(C)CC(C)C)CC3)c2)s1 (centres undefined),0.363%
17,COCc1cc(N2CCOC(c3ccc(Cl)c(Cl)c3)C2)ncn1 (centres undefined),0.635%
18,CCN(C)S(=O)(=O)NC(C)c1cnc(N(C)C2CCCCC2)nc1C (centres undefined),-123%
19,CC(C)N1CCCn2nc(C(=O)NCc3ccccc3F)cc2C1,-4.87%
20,O=C(c1ccon1)N1CCCCC1c1nc2cc(F)ccc2[nH]1 (centres undefined),2.58%
21,CCc1cccc(OC2CN(C(=O)[C@@H](N)[C@@H](C)O)C2)c1,-3.92%
22,CN(Cc1ccccc1)c1ncccc1CNC1CN2CCC1CC2 (centres undefined),1.63%

row,Structure (SMILES),cytotoxicity at 10 µM
1,CN1CCCC2(CCN(Cc3cncn3C3CCCCC3)C2)C1=O (centres undefined),-5.96%
2,CC(=O)N1CCc2c(nc(N(C)C)nc2NCc2cccs2)C1,-50.6%
3,CCCN(C(=O)c1ccccn1)c1nc2c(s1)CCc1c-2cnn1C,6.23%
4,Cc1ccoc1C(=O)N1CCCC(c2cc(C(F)(F)F)[nH]n2)C1 (centres undefined),2.4%
5,CN(Cc1cccs1)C(=O)CN1CCOC(Cn2cncn2)C1 (centres undefined),-23.7%
6,O=C(NCCc1ccn(-c2ccccc2)n1)N1CCSCC1,-2.71%
7,CC(C)(C)c1nc(CN2CCCC(Cn3cncn3)C2)cs1 (centres undefined),-4.54%
8,COc1cc(C)c(S(=O)(=O)NCc2cccnc2N(C)C)c(C)c1,12.2%
9,Cc1nccn1CCCn1cncc1-c1ccc2c(c1)CC(C)N2C (centres undefined),0.94%
10,O=S(=O)(c1ccccc1)N1CCC2(CCCN2Cc2cccc(Cl)c2)C1 (centres undefined),-130%
11,C1CCC(CN2Cc3nnn(CC4CC4)c3C(COCC3CC3)C2)C1 (centres undefined),19.7%
12,CC1N(C)C(=O)COC12CCN(Cc1ccsc1)CC2 (centres undefined),-5.24%
13,O=C(C1CCC2(CCN(Cc3cccnc3)CC2)CO1)N1CCCC1 (centres undefined),-108%
14,c1ccc(C[C@H]2CN(Cc3nccs3)CC[C@@H]2OCC2CC2)cc1,-62.3%
15,CO[C@@H]1CCN(Cc2nccs2)C[C@@H]1Cc1ccccc1,-69.5%
16,O=C([C@H]1CN(Cc2ccccc2F)C[C@H]2OCC[C@@H]12)N1CCCO1,13%
17,Cc1ccc(C(=O)N2CCC3(CCN3Cc3ccc(F)cc3)C2)cn1 (centres undefined),-116%
18,c1cnc(N2CCO[C@H]3CN(CC4CCC4)C[C@H]32)cn1,-102%
19,O=C1C[C@H]2[C@@H](CCN2C(=O)Cc2ccsc2)N1Cc1cccnc1,-0.331%
20,c1cncc(N2CCO[C@H]3CN(CC4CCOC4)C[C@H]32)c1 (some centres undefined),-95.7%
21,Cc1cc(CN2C[C@@H]3CC[C@H]2CN(Cc2[nH]cnc2C)C3)on1,-2.34%
